Source: PubChem BioAssay (several laboratories)
Compounds with a hit are over-represented: about 2.6% of the library has one in this group of screens.
NPY-Y2 PAM-ag – NPY-Y2 potentiators or agonists, primary screen, cell-based; Neuropeptide Y receptor type 2 (Homo sapiens), P49146; cells expressing NPY-Y2, potentiator/agonist read-out; activation, % at 3.6 µM; 220,000 compounds, 0.45% hits; in the data active means activation above about 27%;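 further: cells stimulated with NPY near EC25 plus isoproterenol at EC100; 0% = vehicle plus submaximal agonist and 100% = vehicle plus saturating agonist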
NPY Y1 blocker – NPY-Y1 receptor antagonists, primary screen, cell-based | AID 1040, 2008 | Neuropeptide Y receptor type 1 (Homo sapiens), P25929 | HEK293-CNG Y1 cells, membrane potential fluorescence; NPY at EC95, then isoproterenol | 200,000 compounds, 1% hits | inhibition, % at 3.6 µM;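 active means inhibition above the campaign mean inhibition of all tested compounds plus 3 SD, cut at about 20% in these data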;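 further: 0% = DMSO wells given NPY plus isoproterenol and 100% = isoproterenol alone without NPY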
Target sequence (P25929 whole entry, looked up): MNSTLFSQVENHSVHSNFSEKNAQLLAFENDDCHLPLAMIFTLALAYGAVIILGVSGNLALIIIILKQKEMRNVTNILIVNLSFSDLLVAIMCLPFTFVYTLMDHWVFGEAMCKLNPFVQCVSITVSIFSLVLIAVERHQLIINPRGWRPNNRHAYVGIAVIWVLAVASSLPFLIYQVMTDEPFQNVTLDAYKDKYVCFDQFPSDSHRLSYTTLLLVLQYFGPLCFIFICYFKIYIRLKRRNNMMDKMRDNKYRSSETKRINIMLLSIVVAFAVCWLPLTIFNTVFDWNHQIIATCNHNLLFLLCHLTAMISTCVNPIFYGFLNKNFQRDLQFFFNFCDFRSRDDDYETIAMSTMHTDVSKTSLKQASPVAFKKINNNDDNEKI
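material = HEK293 cells with Y1 receptor plus CNG channel | also added = NPY 25 nM then isoproterenol 1 µM plus Ro 20-1724 25 µM | schedule = dye 3 h, compound 60 min room temperature, stimulation 45 min | measured by = membrane potential fluorescence | benchmarks = high control isoproterenol alone, low control NPY with isoproterenol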
NPY-Y2 antag – NPY-Y2 receptor antagonists, primary screen, cell-based. Neuropeptide Y receptor type 2 (Homo sapiens), P49146. NPY-Y2 expressing cells, antagonist mode. inhibition, % at 2.7 µM. 140,000 compounds, 0.99% hits;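 further: 0% = vehicle with agonist challenge and 100% = reference antagonist with challenge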
NPY-Y1 PAM-ag – NPY-Y1 receptor potentiators or agonists, primary screen, cell-based. Neuropeptide Y receptor type 1 (Homo sapiens), P25929. NPY-Y1 expressing cells, potentiator/agonist activation. activation, % at 3.6 µM. 220,000 compounds, 0.37% hits. AID 1304, 2008; in the data active means activation above about 33%, passing the limit was not always enough;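 further: cells stimulated with NPY at EC10 then isoproterenol at EC100; 0% = low agonist plus stimulus and 100% = saturating agonist plus stimulus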
bCat nuc transl – modulators of beta-catenin nuclear translocation, primary screen, imaging, HeLa cells, immunofluorescence, high-content; AID 1665, 2009; 190,000 compounds, 0.3% hits; nuclear translocation activity, % at 5 µM;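 active means nuclear translocation activity above 50% at 5 µM, with a well cell count of 50 or more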;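 further: per-cell ratio of nuclear to cytoplasmic median beta-catenin stain intensity; plate controls were DMSO negative control for no effect and GSK-3 inhibitor IX positive control for full effect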
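Test system: human HeLa cells, native beta-catenin. Compound dosing: 5 µM primary single dose, 0.1% DMSO, 0.02–20 µM confirmation series. Incubation: compound exposure 24 h at 37°C. Detection: beta-catenin immunostaining with DAPI counterstain, 20x imaging, 6 fields/well. Read-out basis: Nuclear/cytoplasmic beta-catenin signal ratio, % activation.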
MT stabilize HCS – microtubule stabilizers in HeLa cells, primary screen, imaging, high-content imaging. % tubulin-high responders, % at 10 µM. HeLa tubulin immunostaining HCS, 24 h; share of cells brighter than vehicle mean+2SD. 200,000 compounds, 0.83% hits;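 active means plate Z-score above 3 for both tubulin-high and condensed-nucleus cell shares, with cell loss under 80%, at 10 µM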;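 further: anti alpha tubulin signal scored within the nucleus-defined area of each cell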
NPY1 antag conf – NPY-Y1 receptor antagonists, retest of hits, confirmation, HEK293-CNG cells, membrane potential fluorescence, triplicate | shares compounds with NPY Y1 blocker | cAMP; NPY challenge against isoproterenol-raised cAMP | inhibition, % at 3.6 µM | 1,200 compounds, 21% hits | AID 1254, 2008; in the data active means inhibition above about 20%;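 further: 0% = vehicle with agonist plus stimulus and 100% = stimulus alone without agonist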
NPY-Y2 antag ct – NPY-Y2 receptor antagonists, selectivity check, confirmation, counter-screen for NPY-Y1 antagonist project, HEK293-CNG cells, membrane potential fluorescence, triplicate | AID 1255, 2008 | 1,200 compounds, 28% hits | shares compounds with NPY Y1 blocker | inhibition, % at 3.6 µM | antagonism; cells given NPY, then isoproterenol;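 further: 0% = DMSO with agonist challenge and 100% = reference antagonist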
An asterisk follows results filed as active; . = not tested or not shown. Unless noted, no stated cut-off is given here; in the data, active means inhibition above about 17%; inactive means the rest.

SMILES | NPY-Y2 PAM-ag | NPY Y1 blocker | NPY-Y2 antag | NPY-Y1 PAM-ag | bCat nuc transl | MT stabilize HCS | NPY1 antag conf | NPY-Y2 antag ct
Cc1ccc(S(=O)(=O)N2CCC(=O)N(CCO)CC2)cc1 | 10 | 2 | -1 | -11 | . | 4 | . | .
O=C(CN1CCN(Cc2ccc(Cl)cc2)CC1)N/N=C/c1cccs1 | 6 | . | . | -10 | 0 | . | . | .
COc1ccc(N(C)S(=O)(=O)c2cccc(C(=O)N(C)Cc3ccc(C)o3)c2)cc1 | -14 | 31* | . | -9 | -1 | 2 | 7 | 16
COC(=O)c1ccc(CSc2nc3c(cnn3-c3ccc(C)cc3)c(=O)[nH]2)o1 | -2 | 27* | 10 | -29 | -1 | 4 | 3 | 10
O=C(NCC(c1cccnc1)N1CCN(c2ccc(F)cc2)CC1)C1CCCCC1 (centres undefined) | -3 | 66* | 2 | -4 | -1 | 4 | 2 | 2
CN(C)c1ccc(/C=c2/sc3n(c2=O)NC2(c4ccccc4)N(C)C(=O)N(C)C2(c2ccccc2)N=3)cc1 (centres undefined) | -13 | -3 | -1 | -14 | -2 | 2 | . | .
CNc1ccc(/C=C(\CCC(=O)O)c2nc3ccccc3s2)cc1[N+](=O)[O-] | -24 | 26* | 15 | -79 | 0 | 2 | 39* | 52*
COc1ccc(N(C)S(=O)(=O)c2cccc(C(=O)Nc3nc4ccccc4[nH]3)c2)cc1 | -12 | 10 | . | -7 | -3 | 3 | . | .
Cc1ccsc1C1C=C(c2cccc(Br)c2)Nc2ncnn21 (centres undefined) | -14 | -1 | 5 | -18 | 7 | 3 | . | .
CCc1ncc(C(=O)c2ccc(OC)cc2)n1C | 0 | 29* | -2 | -14 | 2 | 4 | 0 | 0
Cc1ccsc1C(C(=O)NC(C)(C)C)N(C(=O)c1csnn1)c1ccccc1 (centres undefined) | 9 | -2 | . | 16 | 0 | 3 | . | .
O=C(C[n+]1cc(-c2ccccc2)n2c1CCCCC2)c1ccc(Br)cc1 | -9 | 42* | . | -9 | 0 | 3 | 22* | 19*
CCOCCCNC(=O)c1cc(C)nn1-c1ccccc1 | -5 | -3 | 1 | 4 | 0 | 4 | . | .
COC(=O)c1ccccc1NC(=O)c1ccc(COc2ccc(C)c(C)c2)o1 | 5 | 29* | 10 | -5 | -2 | 2 | 10 | 12
COc1ccc(Br)cc1CNC(=O)CCc1nc(-c2ccc(C)cc2)no1 | -16 | 21* | 14 | 0 | 0 | 2 | 7 | 8
COc1cc(NC(=O)c2ccc(Cl)cc2)c(OC)cc1Cl | -47 | 31* | 15 | -40 | . | 3 | 7 | 8
Cc1cc(SCC(=O)c2ccc(O)c(O)c2)n2nc(C)c(-c3ccccc3)c2n1 | -7 | . | . | 28 | 4 | . | . | .
Cc1cc(N/N=C2/CCCc3ccccc32)nc2ccccc12 | -23 | 29* | . | -37 | -1 | 3 | 32* | 29*
CCc1ccccc1NC1=CC(=O)CC(C)(C)C1 | -1 | 5 | . | -2 | -2 | 2 | . | .
O=C(OCCN1C(=O)c2ccccc2C1=O)c1cc(S(=O)(=O)N2CCOCC2)ccc1Cl | -6 | -3 | 2 | -5 | -4 | 7 | . | .
CCOC(=O)c1c(NC(=O)CSc2nnc(C)c(=O)[nH]2)sc2c1CCCC2 | -26 | 14 | 13 | 7 | -2 | 2 | . | .
Cc1cccc2nc(-c3cccnc3)c(NCCC(C)C)n12 | -7 | 22* | . | 0 | 0 | 2 | 14 | 10
CN(C)CCSc1nc(-c2ccccc2)nc2c1CCC2 | -42 | 24* | 16 | -94 | -1 | 3 | 12 | 20*
N=c1n(Cc2ccc(Cl)cc2)c2ccccc2n1CC(O)COc1ccccc1 (centres undefined) | -26 | 41* | . | -9 | 6 | 21* | 26* | 22*
CCc1ccccc1NC(=O)/C(=C/c1ccco1)c1ccccc1 | 0 | 22* | 2 | 6 | . | 1 | 3 | 3
SMILES | NPY-Y2 PAM-ag | NPY Y1 blocker | NPY-Y2 antag | NPY-Y1 PAM-ag | bCat nuc transl | MT stabilize HCS | NPY1 antag conf | NPY-Y2 antag ct
NC(=S)N/N=C1/CCSc2ccc3ccccc3c21 | -13 | 3 | . | -25 | 1 | 3 | . | .
Cc1ccc(C(=O)CSc2nnc(-c3cccs3)n2C)o1 | 0 | -2 | 0 | -3 | . | 5 | . | .
CC(/C=C/c1ccc2c(c1)OCO2)=N\NC(=O)c1ccccc1 | 4 | 24* | . | -15 | 0 | 7 | 1 | 5
COc1cccc(-c2noc(C3CCCN(S(=O)(=O)c4cccc(Cl)c4C)C3)n2)c1 (centres undefined) | -5 | 30* | 6 | 2 | 0 | 4 | 11 | 13
Cc1ccc(Cn2c(=N)c(C(=O)NCc3ccco3)cc3c(=O)n4ccccc4nc32)cc1 | -3 | 36* | 10 | 15 | . | 5 | 9 | 9
Cc1[nH]n(-c2ccc([N+](=O)[O-])cc2)c(=O)c1N=Nc1nc2ccccc2s1 | 0 | 9 | 5 | 32 | . | 6 | . | .
CCC(C)(C(=O)NC1CCCCC1)N(Cc1ccco1)C(=O)c1cnccn1 (centres undefined) | -17 | 11 | 8 | -15 | . | 3 | . | .
CC(C)CCNC(=O)CN(Cc1ccc2c(c1)OCO2)C(=O)Cn1nnc(-c2cccs2)n1 | -15 | 11 | 7 | -32 | -5 | 1 | . | .
COc1ccc(N(C)S(=O)(=O)c2cccc(C(=O)NC3CCC(C)CC3)c2)cc1 (centres undefined) | -6 | 46* | . | -3 | -5 | 4 | 27* | 15
CCOC(=O)C1(CC2CCCCO2)CCN(Cc2c(C)cc(C)cc2-n2cccn2)CC1 (centres undefined) | -10 | 24* | . | -15 | -2 | 4 | 9 | 8
O=C(NC(NC(=S)Nc1c(Cl)cccc1Cl)C(Cl)(Cl)Cl)OCc1ccccc1 (centres undefined) | 12 | 22* | 4 | 27 | 0 | 2 | 15 | 3
O=C(O)CCCCCCC1C(=O)NC(=O)N1CCC(O)C1CCCCC1 (centres undefined) | -2 | 24* | 5 | -50 | -3 | 2 | 28* | 21*
CC(C)(C)NCC(=O)N/N=C/c1ccc(OCc2ccccc2)cc1 | -33 | 25* | . | -35 | 1 | 1 | 21* | 31*
Cc1cccc(NC(=O)/C=C/c2ccc(Cl)cc2)n1 | -7 | 2 | 5 | 6 | -2 | 3 | . | .
